How the values were obtained:
[1] = system: Mycobacterium intracellulare; assay: Antimycobacterial activity against Mycobacterium intracellulare assessed as inhibition of microbial growth incubated for 1 week by MABA method; format: functional; settings: 168 h, time 1 weeks
Summary of the method: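 Microplate Alamar Blue assay using two-fold serial microdilution in Middlebrook 7H9 broth with 10% OADC, compounds 0.125–512 µg/ml from DMSO stocks. Inoculum came from fresh LJ culture, was adjusted to McFarland 1 and diluted 1:20. Plates were incubated 1 week at 37 °C, Alamar blue was added and plates were re-incubated 24 h. MIC was the lowest concentration preventing the blue-to-pink change. Each plate carried growth and sterile controls.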

[2] = system: Mycobacterium tuberculosis; assay: Antitubercular activity against Mycobacterium tuberculosis H37Rv ATCC 25618 assessed as inhibition of microbial growth incubated for 1 week by MABA method; format: functional; settings: H37Rv ATCC 25618, 168 h, time 1 weeks
Summary of the method: (§1)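 Microplate Alamar Blue assay in Middlebrook 7H9 broth with 10% OADC. Inoculum from fresh LJ culture was adjusted to McFarland 1 and diluted 1:20. DMSO stocks were two-fold serially diluted to final 0.125–512 µg/ml, with growth and sterile controls. Plates ran 1 week at 37 °C, then Alamar blue was added for 24 h. MIC is the lowest concentration preventing the blue-to-pink change.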

[3] = system: Mycobacterium tuberculosis; assay: Antitubercular activity against Mycobacterium tuberculosis Spec.192 assessed as inhibition of microbial growth incubated for 1 week by MABA method; format: functional; settings: Mycobacterium tuberculosis, 192, 168 h; time 1 weeks; summary of the method: as §1
[4] = system: Staphylococcus aureus; assay: Antibacterial activity against Staphylococcus aureus NCTC 4163 assessed as bacterial growth inhibition measured after 18 hrs by two-fold serial microdilution method; format: functional
Summary of the method: (§2)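 Two-fold serial broth microdilution in MH II medium following modified CLSI procedures. Compounds were dissolved in DMSO and diluted in medium to at most 1% solvent, tested from 0.03125 to 512 μg/ml. Final inoculum 10^6 CFU/ml. MIC was taken as the lowest concentration with no visible growth after 18 h at 35 °C.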

[5] = system: Pseudomonas aeruginosa; assay: Antibacterial activity against Pseudomonas aeruginosa PAO1 assessed as bacterial growth inhibition measured after 18 hrs by two-fold serial microdilution method; format: functional; summary of the method: as §2
[6] = Cytotoxicity against human HTB-140 cells assessed as LDH release at 100 uM incubated for 72 hrs by LDH assay; format: cell-based; settings: htb-140, 72 h
Summary of the method: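 LDH release measured with a kit after 72 h exposure to 100 μM compound. Cells were seeded at 1×10^4 per well in DMEM or EMEM with 2% FBS. Absorbance was read at 490 nm. Release (%) = (A sample − A low control)/(A high control − A low control) × 100, with the Triton X-100 (1%) control taken as 100% release. Values are mean ± SD of three independent experiments run in triplicate.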

[7] = system: Mycobacterium tuberculosis; assay: Antitubercular activity against Mycobacterium tuberculosis H37Rv ATCC 25618 assessed as reduction in bacterial growth incubated for 14 days in presence of 1/2 x MIC isoniazid by MABA method; format: functional; settings: H37Rv ATCC 25618, 336 h, time 14 day
Summary of the method: (§3)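 Checkerboard-type combination in Middlebrook 7H9 with 10% OADC. The test derivative at 1 to 1/32 of its MIC alone was mixed with the reference drug fixed at 1/2 its MIC. 4 ml samples were inoculated with McFarland 1 suspension and incubated 14 days at 37 °C. MIC is the lowest derivative concentration in combination that inhibited growth in liquid medium.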

[8] = system: Mycobacterium tuberculosis; assay: Antitubercular activity against Mycobacterium tuberculosis Spec.192 assessed as reduction in bacterial growth incubated for 14 days in presence of 1/2 x MIC streptomycin by MABA method; format: functional; settings: Mycobacterium tuberculosis, 192, 336 h; time 14 day; summary of the method: as §3
[9] = system: Mycobacterium tuberculosis; assay: Potentiation of rifampicin-induced antimycobacterial activity against Mycobacterium tuberculosis H37Rv ATCC 25618 assessed as fold decrease in rifampicin MIC at 1/2X MIC incubated for 14 days in presence of rifampicin by MABA method; format: functional; settings: time 14 day
Summary of the method: (§4)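 Combination assay in Middlebrook 7H9 broth with 10% OADC. The reference drug (INH, RMP, SM or EMB) was varied from 1 to 1/32 of its MIC, and the test derivative was fixed at 1/2 its own MIC. Single-agent MICs were determined first by MABA. Inoculum was 1 McFarland, with 14 days of incubation at 37 °C. The endpoint was the lowest reference-drug concentration that inhibited growth.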

[10] = system: Mycobacterium tuberculosis; assay: Potentiation of rifampicin-induced antimycobacterial activity against Mycobacterium tuberculosis Spec.192 assessed as fold decrease in rifampicin MIC at 1/2X MIC incubated for 14 days in presence of rifampicin by MABA method; format: functional; settings: time 14 day; summary of the method: as §4
[11] = system: Mycobacterium tuberculosis; assay: Potentiation of ethambutol-induced antimycobacterial activity against Mycobacterium tuberculosis H37Rv ATCC 25618 assessed as fold decrease in ethambutol MIC at 1/2X MIC incubated for 14 days in presence of ethambutol by MABA method; format: functional; settings: time 14 day; summary of the method: as §4
[12] = system: Mycobacterium tuberculosis; assay: Potentiation of ethambutol-induced antimycobacterial activity against Mycobacterium tuberculosis Spec.192 assessed as fold decrease in ethambutol MIC at 1/2X MIC incubated for 14 days in presence of ethambutol by MABA method; format: functional; settings: time 14 day; summary of the method: as §4

Row | SMILES | MIC [1] | MIC [2] | MIC [3] | MIC [4] | MIC [5] | Activity [6] | MIC [7] | MIC [8] | fold change (FC) [9] | fold change (FC) [10] | fold change (FC) [11] | fold change (FC) [12]
1 | COc1ccc(-n2nnnc2Nc2cccc(Br)c2)cc1 | 128 µg/mL | 2 µg/mL | 2 µg/mL | > 256 µg/mL | > 256 µg/mL | < 17% | 0.25 µg/mL | 0.5 µg/mL | 2 | 2 | 2 | 2
2 | COc1ccc(-n2nnnc2Nc2ccc(Br)cc2)cc1 | 128 µg/mL | 2 µg/mL | 2 µg/mL | > 256 µg/mL | > 256 µg/mL | Non-Toxic | 0.25 µg/mL | 0.25 µg/mL | – | – | – | –
